Results reported in ChEMBL document CHEMBL3124885, “Discovery of 7-tetrahydropyran-2-yl chromans: β-site amyloid precursor protein cleaving enzyme 1 (BACE1) inhibitors that reduce amyloid β-protein (Aβ) in the central nervous system” (J Med Chem, 2014).
Converted amounts (≈) assume the structure as drawn.

Tests used:
[1] = Ratio of unbound drug level in brain to plasma in Hartley guinea pig at 60 mg/kg, po measured at 8 hrs; type: ADME, organism-based, Cavia porcellus; set-up: dose 60 mg/kg, route oral; settings: brain and plasma (unbound), read-out: K(p,uu,brain)
In short: (§1)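 Male Hartley guinea pigs given single oral doses of 30, 60 or 100 mg/kg in 1% CMC/0.5% Tween/5 mM citrate in H₂O, 6–8 animals per cohort. Plasma, brain and CSF sampled at 1–12 h; free brain to free plasma ratio computed.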

[2] = Drug uptake in Hartley guinea pig CSF at 60 mg/kg, po measured at 5 hrs; type: ADME, organism-based, Cavia porcellus, Cerebrospinal fluid; set-up: dose 60 mg/kg, route oral; settings: read-out: Drug uptake
In short: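 Male Hartley guinea pigs, oral dosing (CMC/Tween/citrate suspension or PEG/EtOH/H₂O solution), six or eight animals per cohort; CSF drug concentration (nM) measured at each time point.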

Plasma [3] = experiment: Unbound plasma concentration in Sprague-Dawley rat at 60 mg/kg, po measured at 5 hrs; type: ADME, organism-based; set-up: dose 60 mg/kg, route oral; settings: in vivo
In short: (§2)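 Male Sprague-Dawley rats were given a single 60 mg/kg oral dose in 1% CMC/0.5% Tween/5 mM citrate in H₂O. Free plasma concentration was determined at 1, 3, 5, 8 and 12 h. Brain, CSF and CSF Aβ₁₋₄₀ were sampled at the same times.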

Brain [4] = experiment: Fraction unbound in Sprague-Dawley rat brain at 60 mg/kg, po measured at 3 hrs; type: ADME, organism-based; set-up: dose 60 mg/kg, route oral; settings: in vivo
In short: (§3)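 Male Sprague–Dawley rats dosed 60 mg/kg po in 1% CMC/0.5% Tween/5 mM citrate in H₂O; plasma, brain and CSF taken at 1, 3, 5, 8 and 12 h; unbound plasma and brain levels and their ratio determined.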

[5] = Unbound plasma concentration in Hartley guinea pig at 60 mg/kg, po measured at 1 hr; type: ADME, organism-based, Cavia porcellus; set-up: dose 60 mg/kg, route oral; settings: in vivo
In short: (§4)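 Male Hartley guinea pigs were dosed orally at 30, 60 or 100 mg/kg, with six or eight animals per cohort. The vehicle was either a suspension in 1% CMC/0.5% Tween/5 mM citrate in H₂O or a 40/10/50 PEG/EtOH/H₂O solution, depending on compound. Unbound plasma concentration was sampled at 1–12 h post-dose alongside brain, CSF and CSF Aβ₁₋₄₀.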

[6] = Fraction unbound in Hartley guinea pig brain at 30 mg/kg, po measured at 3 hrs; type: ADME, organism-based, Cavia porcellus; set-up: dose 30 mg/kg, route oral; settings: in vivo
[7] = Intrinsic clearance in CD-1 mouse hepatocytes at 2 uM after 60 to 120 mins; type: ADME, cell-based, Hepatocyte; settings: read-out: CLH
[8] = Ratio of unbound drug level in brain to plasma in Hartley guinea pig at 60 mg/kg, po measured at 5 hrs; type: ADME, organism-based, Cavia porcellus; set-up: dose 60 mg/kg, route oral; settings: brain and plasma (unbound), read-out: K(p,uu,brain); in short: as §1
[9] = Fraction unbound in Hartley guinea pig brain at 60 mg/kg, po measured at 12 hrs; type: ADME, organism-based, Cavia porcellus; set-up: dose 60 mg/kg, route oral; settings: in vivo
[10] = Ratio of unbound drug level in brain to plasma in Hartley guinea pig at 30 mg/kg, po measured at 3 hrs; type: ADME, organism-based, Cavia porcellus; set-up: dose 30 mg/kg, route oral; settings: brain and plasma (unbound), read-out: K(p,uu,brain); in short: as §1
[11] = Ratio of unbound drug level in brain to plasma in Sprague-Dawley rat at 60 mg/kg, po measured at 12 hrs; type: ADME, organism-based; set-up: dose 60 mg/kg, route oral; settings: brain and plasma (unbound), read-out: K(p,uu,brain); in short: as §3
[12] = Ratio of unbound drug level in brain to plasma in CD-1 mouse measured at 1 hr; type: ADME; settings: mouse, 1 h
In short: (§5)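 Male CD-1 mice given 10 mg/kg po, 3 per cohort; plasma and brain collected at 1 and 4 h. Free brain/plasma ratio from unbound concentrations; coverage ratio = free brain concentration divided by HEK293 Aβ₁₋₄₀ cell IC50.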

Plasma [13] = experiment: Unbound plasma concentration in CD-1 mouse at 3 mg/kg, iv and 10 mg/kg, po measured at 4 hrs; type: ADME, organism-based; settings: in vivo
In short: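 Male CD-1 mice, 3 per cohort, dosed 3 mg/kg iv and 10 mg/kg po; plasma drawn at 1 and 4 h, brains harvested from oral groups only. Formulations varied by compound: 40% PEG 400/10% EtOH/50% H₂O; 30% captisol in H₂O; iv 50 mM citrate in saline (pH 4); po 1% CMC/0.5% Tween/5 mM citrate in H₂O.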

Cavia porcellus = experiment: Hepatic clearance in Hartley guinea pig at 3 mg/kg, iv; type: ADME, organism-based, Liver; set-up: dose 3 mg/kg, route intravenous; settings: in vivo
[14] = Ratio of unbound drug level in brain to plasma in Sprague-Dawley rat at 60 mg/kg, po measured at 1 hr; type: ADME, organism-based; set-up: dose 60 mg/kg, route oral; settings: brain and plasma (unbound), read-out: K(p,uu,brain); in short: as §3
[15] = Ratio of unbound drug level in brain to plasma in Hartley guinea pig at 60 mg/kg, po measured at 3 hrs; type: ADME, organism-based, Cavia porcellus; set-up: dose 60 mg/kg, route oral; settings: brain and plasma (unbound), read-out: K(p,uu,brain); in short: as §1
Plasma [16] = experiment: Unbound plasma concentration in Sprague-Dawley rat at 60 mg/kg, po measured at 1 hr; type: ADME, organism-based; set-up: dose 60 mg/kg, route oral; settings: in vivo; in short: as §2
[17] = Unbound plasma concentration in Hartley guinea pig at 60 mg/kg, po measured at 5 hrs; type: ADME, organism-based, Cavia porcellus; set-up: dose 60 mg/kg, route oral; settings: in vivo; in short: as §4
Plasma [18] = experiment: Unbound plasma concentration in cynomolgus monkey at 0.5 mg/kg, iv and 100 mg/kg, po measured at 4 hrs; type: ADME, organism-based, Macaca fascicularis; settings: in vivo
In short: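 Female cynomolgus monkeys, three per dosing route, received 0.5 mg/kg iv and 100 mg/kg po. Unbound plasma concentration was reported at 2 h and 4 h post-dose.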

[19] = Fraction unbound in Hartley guinea pig brain at 100 mg/kg, po measured at 3 hrs; type: ADME, organism-based, Cavia porcellus; set-up: dose 100 mg/kg, route oral; settings: in vivo
[20] = Ratio of unbound drug level in brain to plasma in Sprague-Dawley rat at 60 mg/kg, po measured at 8 hrs; type: ADME, organism-based; set-up: dose 60 mg/kg, route oral; settings: brain and plasma (unbound), read-out: K(p,uu,brain); in short: as §3
Brain [21] = experiment: Fraction unbound in Sprague-Dawley rat brain at 60 mg/kg, po measured at 1 hr; type: ADME, organism-based; set-up: dose 60 mg/kg, route oral; settings: in vivo; in short: as §3
[22] = Unbound plasma concentration in Hartley guinea pig at 100 mg/kg, po measured at 3 hrs; type: ADME, organism-based, Cavia porcellus; set-up: dose 100 mg/kg, route oral; settings: in vivo; in short: as §4
[23] = Unbound plasma concentration in Hartley guinea pig at 60 mg/kg, po measured at 12 hrs; type: ADME, organism-based, Cavia porcellus; set-up: dose 60 mg/kg, route oral; settings: in vivo; in short: as §4
Brain [24] = experiment: Fraction unbound in Sprague-Dawley rat brain at 60 mg/kg, po measured at 12 hrs; type: ADME, organism-based; set-up: dose 60 mg/kg, route oral; settings: in vivo; in short: as §3
[25] = Ratio of unbound drug level in brain to plasma in Hartley guinea pig at 100 mg/kg, po measured at 3 hrs; type: ADME, organism-based, Cavia porcellus; set-up: dose 100 mg/kg, route oral; settings: brain and plasma (unbound), read-out: K(p,uu,brain); in short: as §1
[26] = Ratio of unbound drug level in brain to plasma in Sprague-Dawley rat at 60 mg/kg, po measured at 3 hrs; type: ADME, organism-based; set-up: dose 60 mg/kg, route oral; settings: brain and plasma (unbound), read-out: K(p,uu,brain); in short: as §3
[27] = Solubility of the compound at pH 7.2; type: physicochemical; settings: buffer
[28] = Unbound plasma concentration in Hartley guinea pig at 60 mg/kg, po measured at 8 hrs; type: ADME, organism-based, Cavia porcellus; set-up: dose 60 mg/kg, route oral; settings: in vivo; in short: as §4
[29] = Ratio of unbound drug level in brain to plasma in CD-1 mouse measured at 4 hrs; type: ADME; settings: CD-1, mouse, read-out: K(p,uu,brain); in short: as §5
[30] = Fraction unbound in Hartley guinea pig brain at 60 mg/kg, po measured at 8 hrs; type: ADME, organism-based, Cavia porcellus; set-up: dose 60 mg/kg, route oral; settings: in vivo
[31] = Drug uptake in Sprague-Dawley rat CSF at 60 mg/kg, po measured at 1 hr; type: ADME, organism-based, Cerebrospinal fluid; set-up: dose 60 mg/kg, route oral; settings: read-out: Drug uptake
In short: (§6)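 Male Sprague−Dawley rats dosed orally at 60 mg/kg in 1% CMC/0.5% Tween/5 mM citrate in H₂O; CSF compound concentration (nM) at 1–12 h.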

[32] = Drug uptake in Sprague-Dawley rat CSF at 60 mg/kg, po measured at 3 hrs; type: ADME, organism-based, Cerebrospinal fluid; set-up: dose 60 mg/kg, route oral; settings: read-out: Drug uptake; in short: as §6
[33] = Intrinsic clearance in cynomolgus monkey hepatocytes at 2 uM after 60 to 120 mins; type: ADME, cell-based, Macaca fascicularis, Hepatocyte; settings: read-out: CLH
[34] = Drug uptake in Sprague-Dawley rat CSF at 60 mg/kg, po measured at 12 hrs; type: ADME, organism-based, Cerebrospinal fluid; set-up: dose 60 mg/kg, route oral; settings: read-out: Drug uptake; in short: as §6

CN1C(=O)[C@]2(N=C1N)c1cc(-c3cccnc3F)ccc1O[C@H]1CCOC[C@@H]12
Kp uu at 8 h [1]: > 1.7
concentration at 5 h [2]: 6.9 nM
Cp(f) (Plasma [3]): 2700 nM
Drug uptake(free) (Brain [4]): 66 nM
Cp(f) [5]: 140 nM
Drug uptake(free) [6]: 9.5 nM
CLint scaled at 2 µM [7]: 36 mL/min/kg
Kp uu at 5 h [8]: 1.7
Drug uptake(free) [9]: 11 nM
Kp uu at 3 h [10]: 1.6
Kp uu at 12 h [11]: 0.048
K(p,uu,brain) [12]: 0.08
Cp(f) (Plasma [13]): 78 nM
CLH (Cavia porcellus): 110 mL/min/kg
Kp uu at 1 h [14]: 0.022
Kp uu at 3 h [15]: 1.5
Cp(f) (Plasma [16]): 3100 nM
Cp(f) [17]: 7 nM
Cp(f) (Plasma [18]): 1700 nM
Drug uptake(free) [19]: 50 nM
Kp uu at 8 h [20]: 0.049
Drug uptake(free) (Brain [21]): 68 nM
Cp(f) [22]: 38 nM
Cp(f) [23]: < 3 nM
Drug uptake(free) (Brain [24]): 46 nM
Kp uu at 3 h [25]: 1.3
Kp uu at 3 h [26]: 0.03
solubility [27]: 220 µg/mL (≈ 575 µM)
Cp(f) [28]: < 3 nM
Kp uu at 4 h [29]: 0.19
Drug uptake(free) [30]: 5.2 nM
concentration at 1 h [31]: 290 nM
concentration at 3 h [32]: 150 nM
CLint scaled at 2 µM [33]: 5.8 mL/min/kg
concentration at 12 h [34]: 85 nM
